This is an account of results in ChEMBL document CHEMBL4825764, “Flavonoid Monomers as Potent, Nontoxic, and Selective Modulators of the Breast Cancer Resistance Protein (ABCG2)” (J Med Chem, 2021).

For series [1], the species on record is Homo sapiens. Put plainly: Selectivity index, ratio of EC50 for inhibition of P-gp (unknown origin) expressed in LCC6MDR cells assessed as reversal of paclitaxel resistance to EC50 for inhibition of BCRP (unknown origin) transfected in HEK293/R2 cells assessed as reversal of topotecan resistance. The class given is cell-based. In a few lines:
(§1)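 Selectivity index is the EC50 against the other transporter's line divided by the EC50 in the BCRP line. All values come from 5-day MTS reversal assays. These use topotecan in HEK293/R2 (0–2000 nM) or MCF7-MX100 (0–100 μM), doxorubicin in 2008/MRP1, and paclitaxel in LCC6MDR, each with modulator at 0–1000 nM.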

For series [2], the species on record is Homo sapiens. Put plainly: Selectivity index, ratio of EC50 for inhibition of MRP1 (unknown origin) expressed in 2008/MRP1 cells assessed as reversal of doxorubicin resistance to EC50 for inhibition of BCRP (unknown origin) transfected in HEK293/R2 cells assessed as reversal of topotecan resistance. The class given is cell-based. The method in brief: as §1

The target in series [3] is T1, Broad substrate specificity ATP-binding cassette transporter ABCG2 (Homo sapiens, UniProt Q9UNQ0).
T1 sequence (Q9UNQ0 whole entry): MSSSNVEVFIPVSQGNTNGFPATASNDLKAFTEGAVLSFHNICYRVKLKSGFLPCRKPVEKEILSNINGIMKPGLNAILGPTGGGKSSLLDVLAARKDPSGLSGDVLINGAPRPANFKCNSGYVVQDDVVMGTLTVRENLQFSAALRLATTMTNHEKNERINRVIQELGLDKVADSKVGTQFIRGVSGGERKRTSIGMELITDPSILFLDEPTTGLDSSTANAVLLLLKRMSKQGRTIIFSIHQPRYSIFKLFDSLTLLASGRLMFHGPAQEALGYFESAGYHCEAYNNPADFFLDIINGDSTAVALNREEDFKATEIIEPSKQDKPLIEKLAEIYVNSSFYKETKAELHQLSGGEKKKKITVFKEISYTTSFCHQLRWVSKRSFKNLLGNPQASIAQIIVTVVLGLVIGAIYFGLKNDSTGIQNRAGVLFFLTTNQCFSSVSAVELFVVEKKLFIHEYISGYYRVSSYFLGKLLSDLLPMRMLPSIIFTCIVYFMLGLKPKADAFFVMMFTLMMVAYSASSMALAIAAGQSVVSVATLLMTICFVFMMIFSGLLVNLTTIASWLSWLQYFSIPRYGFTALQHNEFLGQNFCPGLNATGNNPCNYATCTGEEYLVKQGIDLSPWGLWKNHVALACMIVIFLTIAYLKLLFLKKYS
In words: Inhibition of BCRP (unknown origin) expressed in human HEK293/R2 cells assessed as increase in intracellular mitoxantrone accumulation by measuring fold change at 1 uM after 2 hrs in presence of mitoxantrone by flow cytometry analysis relative to control. The class given is cell-based. The settings on record: hek293/r2, 2 h. The method in brief:
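5 × 10^5 HEK293/pcDNA3.1 or HEK293/R2 cells in 1 mL were incubated 2 hr at 37 °C with 50 μM topotecan or 5 μM mitoxantrone plus 1 or 2 μM modulator, with DMSO as the vehicle control. Cells were washed in cold PBS and resuspended in FACS buffer. Flow cytometry read FL1 (topotecan) or FL4 (mitoxantrone) over 50,000 events, normalized to wild-type cells.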
In general terms: A flow cytometer gives signals particle by particle.

A further series addresses T2, BCRP (ABCG2) (Homo sapiens, UniProt Q9UNQ0).
T2 sequence (Q9UNQ0 whole entry): T1 sequence (Q9UNQ0 whole entry)
In words: Inhibition of BCRP (unknown origin) expressed in HEK293/R2 cells assessed as conformational change by measuring increase in 5D3 shift at 1 uM preincubated for 15 mins followed by FITC mouse antihuman BCRP antibody addition measured after 30 mins by flow cytometry analysis. The class given is cell-based. The settings on record: HEK293/R2 cells expressing BCRP, time 45 min. The method in brief:
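5 × 10^5 HEK293/R2 cells in FACS buffer were shaken 15 min at 37 °C with 1 μM compound. FITC 5D3 anti-BCRP was then added for 30 min at 37 °C and fluorescence read by flow cytometry on FL1. Compound-only background was subtracted and the untreated DMSO shift removed. Result is % of the 1 μM Ko143-induced shift.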

The target of series [4] is T1, Broad substrate specificity ATP-binding cassette transporter ABCG2. Put plainly: Inhibition of BCRP (unknown origin) expressed in HEK293/R2 cells assessed as reduction in BCRP protein level at 1 uM after 4 days by Western blot analysis. To be noted: hek293/r2, 96 h. Background: In western blotting, separated proteins are transferred to a membrane and probed.

Consider `COC(=O)c1cccc(COc2c(-c3ccc(OCCCCc4cn(Cc5ccccc5)nn4)cc3)oc3ccccc3c2=O)c1`, for which the Ratio EC50 is 96 in the series listed under Homo sapiens [1] and 143 in the series listed under Homo sapiens [2]. For the same molecule, the “fold change (FC)” value in series [3] amounted to 5.9. Further, on BCRP (ABCG2), the inhibition (in general, the drop in the measured response relative to a control, in per cent) at 0.5 h, 1 µM is 100%. In addition, the “inhibition (INH)” value in series [4] is listed as “Not Active”.
